According to ChEMBL document CHEMBL1240328, “Selective compounds define Hsp90 as a major inhibitor of apoptosis in small-cell lung cancer” (Nat Chem Biol, 2007):
Activity calls are given as the source filed them.

Experiments:
[1] = biological target: Heat shock protein HSP 90-beta (Homo sapiens) (UniProt P08238); assay: Inhibition of HSP90-mediated antiapoptotic activity in human NCI-H526 cells assessed as reduction in BAD phosphorylation at 20 uM after 24 hrs by Western blot analysis; type: cell-based
Heat shock protein HSP 90-beta (Homo sapiens), sequence (P08238 whole entry): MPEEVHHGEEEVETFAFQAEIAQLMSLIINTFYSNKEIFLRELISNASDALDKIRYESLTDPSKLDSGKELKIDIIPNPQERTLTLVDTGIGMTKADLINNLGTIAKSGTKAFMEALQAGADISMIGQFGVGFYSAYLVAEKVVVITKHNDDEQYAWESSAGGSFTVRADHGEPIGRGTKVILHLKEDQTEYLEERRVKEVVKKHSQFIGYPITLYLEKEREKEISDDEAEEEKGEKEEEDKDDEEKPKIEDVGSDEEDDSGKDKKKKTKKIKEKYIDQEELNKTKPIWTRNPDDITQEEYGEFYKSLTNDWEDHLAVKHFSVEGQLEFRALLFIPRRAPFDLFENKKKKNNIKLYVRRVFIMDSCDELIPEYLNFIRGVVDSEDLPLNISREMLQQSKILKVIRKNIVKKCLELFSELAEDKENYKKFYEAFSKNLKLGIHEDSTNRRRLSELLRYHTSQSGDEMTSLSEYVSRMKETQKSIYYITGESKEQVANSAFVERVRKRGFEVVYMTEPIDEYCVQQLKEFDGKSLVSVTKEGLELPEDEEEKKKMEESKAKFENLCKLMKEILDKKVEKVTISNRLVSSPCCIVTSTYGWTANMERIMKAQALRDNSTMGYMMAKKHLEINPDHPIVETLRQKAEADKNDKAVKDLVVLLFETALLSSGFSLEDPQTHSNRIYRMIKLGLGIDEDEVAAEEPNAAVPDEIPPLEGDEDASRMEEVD

[2] = biological target: Heat shock protein HSP 90-beta (Homo sapiens) (UniProt P08238); assay: Inhibition of HSP90-mediated antiapoptotic activity in human SKBR3 cells assessed as induction of PARP cleavage at 20 uM after 24 hrs by Western blot analysis; type: cell-based; details: SK-BR-3
Method in brief: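 SKBr3 cells at 60–70% confluence were exposed to drug or DMSO vehicle. Lysis was in 50 mM Tris pH 7.4, 150 mM NaCl, 1% NP-40, with protein measured by BCA. Lysates of 20–100 µg were run on SDS-PAGE, blotted to nitrocellulose, probed with primary antibodies and detected with a peroxidase-conjugated secondary (1:5,000). Loading was checked with β-actin or PI(3)K p85.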

NCI-H526 = assay: Inhibition of HSP70-mediated antiapoptotic activity in human NCI-H526 cells assessed as induction of PARP cleavage after 24 hrs by Western blot analysis; type: cell-based
Method in brief: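 NCI-H526 cells were treated for 24 h. PARP and caspase-3 cleavage were read by western blot of lysates in Tris/NaCl/NP-40 buffer. Apaf-1 complexes were immunoprecipitated with Apaf-1 antibody, using control IgG, then blotted.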

[3] = biological target: Heat shock protein HSP 90-beta (Homo sapiens) (UniProt P08238); assay: Inhibition of HSP90-mediated antiapoptotic activity in human NCI-H526 cells assessed as subG1 accumulation at 25 uM after 72 hrs by propidium iodide staining-based flow cytometry; type: cell-based
Method in brief: (§1)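 SCLC cells treated for 72 h with graded doses. Mitochondrial membrane potential read by flow cytometry after JC-1 staining, with green-only emission indicating depolarization. Sub-G1 DNA content read after propidium iodide staining. CCCP used as positive control. n = 3 repeat experiments.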

[4] = biological target: Heat shock protein HSP 90-beta (Homo sapiens) (UniProt P08238); assay: Inhibition of HSP90-mediated antiapoptotic activity in human NCI-H187 cells assessed as subG1 accumulation at 2.5 uM after 72 hrs by propidium iodide staining-based flow cytometry; type: cell-based; method in brief: as §1
[5] = biological target: Heat shock protein HSP 90-beta (Homo sapiens) (UniProt P08238); assay: Inhibition of HSP90-mediated antiapoptotic activity in human NCI-H187 cells assessed as subG1 accumulation at 25 uM after 72 hrs by propidium iodide staining-based flow cytometry; type: cell-based; method in brief: as §1
[6] = biological target: Heat shock protein HSP 90-beta (Homo sapiens) (UniProt P08238); assay: Inhibition of HSP90-mediated antiapoptotic activity in human NCI-N417 cells assessed as subG1 accumulation at 25 uM after 72 hrs by propidium iodide staining-based flow cytometry; type: cell-based; details: NCI-H417
Method in brief: (§2)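 Asynchronously growing cells were treated with compound, stained with propidium iodide and analysed by flow cytometry. The read-out was the percentage of cells with sub-G1 DNA content.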

[7] = biological target: Heat shock protein HSP 90-beta (Homo sapiens) (UniProt P08238); assay: Inhibition of HSP90-mediated antiapoptotic activity in human NCI-H526 cells assessed as reduction in BAD phosphorylation at 10 uM after 24 hrs by Western blot analysis; type: cell-based
[8] = biological target: Heat shock protein HSP 90-beta (Homo sapiens) (UniProt P08238); assay: Inhibition of HSP90-mediated antiapoptotic activity in human NCI-N417 cells assessed as subG1 accumulation at 2.5 uM after 72 hrs by propidium iodide staining-based flow cytometry; type: cell-based; details: NCI-H417; method in brief: as §2
[9] = biological target: Heat shock protein HSP 90-beta (Homo sapiens) (UniProt P08238); assay: Inhibition of HSP90-mediated antiapoptotic activity in human NCI-H526 cells assessed as induction of Akt degradation at 10 uM after 24 hrs by Western blot analysis; type: cell-based
[10] = biological target: Heat shock protein HSP 90-beta (Homo sapiens) (UniProt P08238); assay: Inhibition of HSP90-mediated antiapoptotic activity in human NCI-H526 cells assessed as induction of PARP cleavage at 10 uM after 24 hrs by Western blot analysis; type: cell-based
Method in brief: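 NCI-H526 cells at 60–70% confluence were exposed to drug or DMSO for 24 h. Lysed in 50 mM Tris pH 7.4, 150 mM NaCl, 1% NP-40, with protein measured by BCA. 20–100 µg run on SDS-PAGE and blotted to nitrocellulose. Probed with cleaved-protein antibodies and peroxidase secondary at 1:5,000, with β-actin as loading control.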

[11] = biological target: Heat shock protein HSP 90-beta (Homo sapiens) (UniProt P08238); assay: Inhibition of HSP90-mediated antiapoptotic activity in human NCI-H526 cells assessed as induction of cell death at 10 uM after 72 hrs by propidium iodide staining-based flow cytometry in presence of broad-spectrum caspase inhibitor Boc-D-FMK
Method in brief: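 NCI-H526 cells pretreated for 3 h with Boc-D-FMK (100 µM), then exposed to 10 µM for 72 h. Flow cytometry after JC-1 staining for mitochondrial potential and after propidium iodide staining for DNA content. n = 3.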

[12] = biological target: Heat shock protein HSP 90-beta (Homo sapiens) (UniProt P08238); assay: Inhibition of HSP90-mediated antiapoptotic activity in human MCF7 cells assessed as induction of caspase-9 cleavage at 400 uM after 24 hrs by Western blot analysis; type: cell-based

O=CN1CC/C(=C/c2ccc3c(c2)OCO3)C1=O
inactive: Activity [1] | Activity [2] | inhibition (NCI-H526) | Activity [3] | Activity [4] | Activity [5] | Activity [6] | Activity [7] | Activity [8] | Activity [9] | Activity [10] | Activity [11] | Activity [12]
